# Screens from PubChem BioAssay.
# KCNK3 block: human KCNK3 channel inhibition, primary screen; AID 602410; O14649; 340,000 compounds, 0.84% hits; CHO-KCNK3 thallium flux, FluxOR fluorescence; stronger effect = lower value; B-score at 10 µM;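 active = B-score under library mean minus 4 SD, starting fluorescence ratio at most library mean plus 5 SD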;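 note: more negative B-score means stronger inhibition of thallium flux through KCNK3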
# hERG protect: shields human hERG channel from block by proarrhythmic agents | Q12809 | CHO-hERG, FluxOR thallium flux, dofetilide IC70 present | activation (rescue from dofetilide block), less the hit threshold, % at 10 µM | 310,000 compounds, 0.51% hits | AID 1511;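 active = activation above the mean of controls blocked by dofetilide plus 5 SD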;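 note: thallium influx through hERG after potassium depolarization seen as dye fluorescence rise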
# KCNK9 block: blocks the human KCNK9 two-pore domain potassium channel. Q9NPC2. HEK293 KCNK9, FluxOR thallium flux fluorescence; stronger effect = lower value. B-score at 10 µM. 310,000 compounds, 1.2% hits. AID 488922;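 active = ratio B-score over 3 SD below the library mean, with starting fluorescence within 5 SD of its mean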;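 note: negative B-score means less thallium flux so channel inhibition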
# KCNQ1 act: potentiates or activates the human KCNQ1 potassium channel | P51787 | CHO-K1 KCNQ1, thallium flux FluxOR fluorescence; stronger effect = higher value | B-score at 10 µM | 310,000 compounds, 0.35% hits;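 active = fluorescence ratio B-score, a plate-corrected score, at least three library SD, with initial intensity B-score within 5 SD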
# Target sequence (P51787 whole entry, looked up): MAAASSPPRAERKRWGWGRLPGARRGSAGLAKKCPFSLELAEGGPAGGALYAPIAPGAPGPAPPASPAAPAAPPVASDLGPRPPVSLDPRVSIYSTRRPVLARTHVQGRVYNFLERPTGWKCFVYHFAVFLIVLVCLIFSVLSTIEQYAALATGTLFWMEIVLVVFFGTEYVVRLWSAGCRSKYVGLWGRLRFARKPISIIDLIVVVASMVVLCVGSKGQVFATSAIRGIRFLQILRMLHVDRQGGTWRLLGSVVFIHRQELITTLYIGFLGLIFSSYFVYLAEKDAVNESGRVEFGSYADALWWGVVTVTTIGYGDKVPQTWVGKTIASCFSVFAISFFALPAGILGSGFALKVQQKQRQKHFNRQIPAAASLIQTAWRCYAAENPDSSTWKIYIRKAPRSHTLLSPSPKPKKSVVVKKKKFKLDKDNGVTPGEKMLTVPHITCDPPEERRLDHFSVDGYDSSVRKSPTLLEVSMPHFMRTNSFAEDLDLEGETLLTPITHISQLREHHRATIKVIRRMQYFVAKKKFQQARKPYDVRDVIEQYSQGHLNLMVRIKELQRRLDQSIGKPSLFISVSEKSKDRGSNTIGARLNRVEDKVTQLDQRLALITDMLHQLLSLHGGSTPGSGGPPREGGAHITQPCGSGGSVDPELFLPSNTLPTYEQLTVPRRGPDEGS
#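 Assay system: stable KCNQ1 CHO-K1 line; medium: assay buffer, equal DMSO in all wells; timing: 90 min dye loading and 20 min compound exposure, both at room temperature; technique: kinetic FluxOR thallium fluorescence, 10-s 1-Hz baseline, 110-s post-stimulus read; read-out basis: B score of baseline-normalized fluorescence ratio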
# PHOSPHO1 block: blocks human PHOSPHO1 phosphatase activity; Q8TCT1; recombinant PHOSPHO1, absorbance phosphatase assay; inhibition, % at 13.3 µM; 290,000 compounds, 1.1% hits; AID 1565; in the data active = inhibition above about 60%
# KCNQ1 inh: human KCNQ1 channel inhibition. P51787. CHO-K1 KCNQ1, FluxOR thallium flux fluorescence; stronger effect = higher value. B-score at 10 µM. 310,000 compounds, 1.3% hits;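 active = compounds whose thallium flux B-score, printed positive for inhibition, exceeds three library SD while starting fluorescence stays within three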;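 note: channel opened by potassium depolarization with thallium stimulus after 20 min compound exposure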
# KCNK9 block conf: confirmation of human KCNK9 potassium channel inhibitors; shares compounds with KCNK9 block; HEK293 KCNK9 cells, FluxOR thallium flux fluorescence; inhibition, % at 10 µM; 4,900 compounds, 43% hits; AID 492992;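 active = thallium signal inhibited by more than 5 SD of the compound-free buffer control wells, on both duplicate plates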
# Kir21 sel: selectivity of KCNK9 modulators against mouse Kir2.1; Kir2.1 cells, FluxOR thallium flux fluorescence; inhibition, % at 10 µM; shares compounds with KCNK9 block; 4,900 compounds, 4% hits;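 active = thallium signal drop more than 5 SD beyond the mean of the no-compound control wells, seen in both duplicate plates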;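 note: signal is fluorescence rise after thallium addition divided by baseline fluorescence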
# KCNK9 uninduced: second check of KCNK9 modulator effects in non-induced HEK293 cells | FluxOR thallium flux | 4,900 compounds, 40% hits | AID 492997 | shares compounds with KCNK9 block | inhibition, % at 10 µM;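 active = thallium signal drop beyond 5 SD of the untreated control mean, on both duplicate plates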
# KCNK3 inh conf: confirmation of human KCNK3 two-pore domain potassium channel inhibitors; shares compounds with KCNK3 block; CHO-KCNK3 thallium flux, FluxOR fluorescence; 0% buffer, 100% carvedilol maximal block; ratio percent of control, % at 10 µM; 2,400 compounds, 99% hits;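 active = ratio percent of control, averaged over triplicates, above buffer control mean plus 5 SD, cut at about 64% in these data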;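 note: ratio is the fluorescence rise from min to max over baseline after thallium stimulus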
# KCNK3 noninduced: activity in cells without induced KCNK3 expression | shares compounds with KCNK3 block | non-induced KCNK3 parental cells, FluxOR thallium flux; stronger effect = lower value | thallium flux ratio (lower = more inhibition) at 10 µM | 2,400 compounds, 40% hits;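 active = thallium flux ratio, averaged over three wells, more than 5 SD below the buffer control mean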;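 note: host cells are CHO cells without KCNK3 induction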
# A number is an active result; n = inactive; x = not tested or not shown. Sampled rows, rich in hits. Any-hit rate of the full collection: about 4%.
SMILES,KCNK3 block,hERG protect,KCNK9 block,KCNQ1 act,PHOSPHO1 block,KCNQ1 inh,KCNK9 block conf,Kir21 sel,KCNK9 uninduced,KCNK3 inh conf,KCNK3 noninduced
Cc1ccc(-c2onc3ccc(C(=O)/C=C/N(C)C)cc23)cc1,n,n,n,n,n,n,x,x,x,x,x
Fc1ccc(C2CC(c3cccs3)=NN2c2ccccc2)cc1 (configuration not stated),-8.9,n,-9.8,n,n,n,58%,n,38%,104,0.15
C[n+]1cc[nH]c1SCC(=O)c1ccc(Cl)cc1,n,n,n,n,n,n,x,x,x,x,x
C=CCOc1c(CCC)cc(CCC)cc1C(N)=O,-9.8,n,-9.4,n,n,n,60%,n,32%,119,0.15
Cc1cccn2c(=O)c(/C=C(\C#N)S(=O)(=O)c3ccccc3)c(N3CCCCC3)nc12,n,n,n,n,n,n,x,x,x,x,x
CC1CCCCC1NC(=O)c1cccc(S(=O)(=O)N2CCN(Cc3ccccc3)CC2)c1 (configuration not stated),n,n,n,n,x,n,n,n,n,x,x
COc1ccc2[nH]c(C)c(CCN(Cc3cccs3)C(=S)Nc3ccccc3)c2c1,-13,n,-11,n,n,n,38%,n,34%,130,0.13
COc1ccc(NC(=S)N2CCC(C(=O)c3ccc(C)cc3)CC2)cc1,n,n,n,n,x,n,x,x,x,x,x
CC(OC(=O)c1ccc(Cl)c(S(=O)(=O)Nc2ccc(F)cc2)c1)C(=O)NC(N)=O (configuration not stated),n,n,n,n,n,n,x,x,x,x,x
CC(Oc1ccc(Cl)cc1)c1ccnn1S(=O)(=O)c1ccccc1 (configuration not stated),-9.9,n,-11,n,n,n,37%,52%,60%,100,0.14
Cc1cc(/C=N/NC(=O)c2nn(C)cc2Cl)c(C)n1-c1cccc(Br)c1,n,n,n,n,n,n,x,x,x,x,x
Cc1ccccc1Sc1c(C#N)c(-c2ccccc2)nn1C,-12,n,-8.6,n,n,n,42%,n,50%,123,0.13
O=C(COC(=O)CCc1ccccc1)NC12CC3CC(CC(C3)C1)C2,n,n,n,n,n,n,x,x,x,x,x
O=C(OCc1ccc2c(c1)OCO2)c1cccc(S(=O)(=O)N2CCCCC2)c1,-9.3,n,-19,n,n,n,72%,n,30%,114,n
N=c1c2c(-c3ccccc3)c(-c3ccccc3)n(Cc3ccco3)c2ncn1Cc1ccco1,-14,n,-8.7,n,n,11,54%,46%,31%,110,0.15
O=c1cc(N2CCCCC2)c(-c2ccccc2)nn1Cc1ccccc1Cl,-9.1,n,-18,n,n,n,38%,n,38%,112,n
COc1ccc(C(=O)N/N=C/c2sc(N3CCOCC3)nc2-c2ccccc2)cc1OC,n,n,n,n,n,n,x,x,x,x,x
Cc1ccc2c(CN(C)Cc3ccc(Cl)cc3)cc(=O)oc2c1,-16,n,-11,n,n,n,38%,n,44%,94,n
Clc1cccc(Cl)c1CSc1cc2c(nn1)-c1ccccc1CC2,n,n,n,n,n,n,x,x,x,x,x
CCOC(=O)C1=C(CSc2nc(CC)c(C)cc2C#N)OC(N)=C(C#N)C1c1ccc(OC)cc1 (configuration not stated),-9.2,n,-9.7,n,n,n,54%,n,45%,112,0.15
CCCc1cc(C(=O)Cc2ccc(F)cc2)c(O)cc1O,-8.8,n,-10,n,n,n,60%,n,38%,108,n
Cc1c(N=C2NN=C(c3ccc(Cl)cc3)CS2)c(=O)n(-c2ccccc2)n1C,n,n,n,n,n,n,x,x,x,x,x
N#Cc1c(-c2ccccc2)c(-c2ccccc2)n(Cc2ccco2)c1NC(=O)c1cccs1,-13,n,-13,n,n,6,58%,n,42%,112,n
O=C1c2ccccc2C(Nc2ccc3c(c2)OCCO3)N1c1ccccn1 (configuration not stated),-9.6,n,-15,n,n,n,52%,n,47%,103,n
Cc1ccccc1C(=O)NC1CC2CCCC(C1)N2Cc1ccc(Cl)cc1 (configuration not stated),n,n,n,n,x,n,x,x,x,x,x
SMILES,KCNK3 block,hERG protect,KCNK9 block,KCNQ1 act,PHOSPHO1 block,KCNQ1 inh,KCNK9 block conf,Kir21 sel,KCNK9 uninduced,KCNK3 inh conf,KCNK3 noninduced
C=CC[n+]1c(/C=C2\C=Cc3cc(C)ccc3N2CC)ccc2ccccc21,-16,n,-13,n,n,16,78%,88%,63%,146,0.11
CN(C(=O)c1ccc2ccccc2c1)c1ccccn1,n,n,n,n,n,n,x,x,x,x,x
Cc1c(C(=O)N(C)C2CCCCC2)sc2ncnc(N3CCN(c4ccccc4)CC3)c12,n,n,n,n,n,n,n,n,n,x,x
COc1ccc(NS(=O)(=O)c2c(C(=O)N3CCCCCC3)c(C)n(C)c2C)cc1,n,n,n,n,n,n,x,x,x,x,x
Cc1noc(C)c1CSc1nnc(-c2ccccc2)n1Cc1ccco1,n,n,n,n,n,n,x,x,x,x,x
O=[N+]([O-])c1cccc(C2CC(c3ccccc3)=NN2c2ccccc2)c1 (configuration not stated),n,n,-10,n,n,n,56%,n,28%,94,n
O=C(CN1CCCCC1)NNc1nc(-c2ccccc2)c2cc(Cl)ccc2n1,n,n,n,n,n,n,x,x,x,x,x
Cc1nn(Cc2ccccc2)c(N)c1-c1ccccc1,n,x,x,x,n,x,x,x,x,x,x
Cc1sc(NC(=O)c2ccco2)c(CN2CCN(c3ccc(F)cc3)CC2)c1C,-10,n,-15,n,n,n,n,n,29%,110,0.15
CCOC(=O)c1sc2nc(C)c([N+](=O)[O-])c(COC)c2c1N,n,n,n,n,n,n,x,x,x,x,x
COc1ccccc1C1CCN(c2cc(O)ccc2[N+](=O)[O-])CC1,-10,n,-11,n,n,11,55%,n,44%,111,n
CN(C)S(=O)(=O)N1CCCC(C(=O)c2ccc(-c3ccccc3)c(F)c2)C1 (configuration not stated),-11,n,-8.4,n,n,n,30%,n,45%,119,n
COC(=O)C(C)N(C(=O)c1ccc(C(=O)c2ccccc2)cc1)c1c(C)cccc1C (configuration not stated),-11,n,-9,n,n,n,40%,n,34%,92,n
